Compound activity as filed in PubChem.
HCT116 PTEN-null: growth suppression of PTEN-null HCT116, primary screen, cell-based, CellTiter-Glo. AID 827, 2007. viability, % at 10 µM. 1.2% of 140,000 active. HCT116 PTEN-null viability, 60 h; active compounds read low;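 active = viability at or below a set limit, 4 SD under the median of all tested compounds, cut at about 3.7% in these data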;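 also: PTEN knockout HCT116 line with beta catenin targeted HCT116 as companion control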
bCat KO growth: primary screen for growth suppressors in beta-catenin knockout HCT116 cells (colon tumor, human). HCT116 beta-catenin knockout viability, CellTiter-Glo, 60 h; active compounds read low. viability, % at 10 µM. 1.5% of 140,000 active;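 active = viability at or under a set limit, the compound median less 4 SD, cut at about 6% in these data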;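 also: 0% = Hyamine 1622 control at 20 µM and 100% = untreated cell control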
Lung fibro prol: antiproliferative effect on LL 47 fibroblasts – human, LL 47 cells, CellTiter-Glo luminescence, primary screen | LL 47 human lung fibroblast viability, ATP luminescence; active compounds read low | viability, % at 10 µM | 1.1% of 85,000 active;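 active = viability at or below 50% in the single dose screen; inactive = viability above 50%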;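 also: compound exposure lasted 72 h before the ATP readout; 100% = median luminescence of untreated cell-only wells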
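Material: human lung fibroblast line LL 47, low passage; Evaluation: viability percentage against median untreated-cell control; Buffer or medium: 15% FBS in IMEM; Incubation: 72 h compound exposure at 37 °C after overnight plating; Dosing: 0.1% DMSO in all compound wells; Measured by: CellTiter-Glo luminescence.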
H69AR inhibit: proliferation blockers of H69AR lung cancer cells, primary screen, cell-based, human, 86K library; H69AR lung tumor viability, ATP luminescence, 72 h; active compounds read low; viability, % at 10 µM; 6% of 85,000 active;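 active = viability at or below 40%; inactive = viability above 40%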;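 also: multidrug resistant small cell line overexpressing MRP-1 efflux transporter; 100% = mean luminescence of untreated control wells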
HUVEC inhibit: inhibitors of HUVEC proliferation, primary screen, cell-based, 384-well; CellTiter-Glo luminescence, 72 h; active compounds read low; viability, % at 10 µM (by protocol); 1.1% of 86,000 active; AID 648, 2007;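 active = viability at or below 30%; inactive = viability above 30%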;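 also: 100% = median luminescence of DMSO-only cell control wells on each plate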
An asterisk follows results filed as active; . = not tested or not shown. Many of the other results were omitted from the sample, so hits are more common in it than they were.

SMILES	HCT116 PTEN-null	bCat KO growth	Lung fibro prol	H69AR inhibit	HUVEC inhibit
O=C(NC1CCCCC1)NC1CC2CCC(C1)N2C(=S)NCc1ccco1 (centres undefined)	93	100	.	.	.
CN(Cc1ccc(O)cc1)C1CCCCC1	97	85	.	30*	101
Cc1cc(C)n(-c2nc3sc4c(c3c3nnc(SCC(N)=O)n23)CC(C)(C)OC4)n1	96	89	102	57	106
O=C(N/N=C/c1ccc2c(c1)OCO2)c1cc(-c2ccccc2)nc2ccccc12	92	95	.	.	.
COc1ccc(-c2nc(Cn3c(SCc4ccc(C)cc4)nc4ccncc43)c(C)o2)cc1OC	75	71	93	19*	73
CN1CCCN(C(c2ccccc2)c2ccc(Cl)cc2)CC1 (centres undefined)	16	17	65	25*	77
Cc1nn(Cc2ccc(Cl)c(Cl)c2)c(C)c1NC(=O)c1cc(-c2ccc3c(c2)OCO3)on1	1.8*	1.5*	76	1.4*	12*
CCC(Sc1nc2n[nH]c(C)c2c(=N)n1-c1cc(Cl)ccc1C)C(=O)N1CCOCC1 (centres undefined)	74	80	83	16*	85
Cc1cc(=O)n2c3c(sc2n1)C(=O)N(Cc1ccccc1)C3=O	91	95	67	1.1*	74
COc1cc(C(=O)Nc2cccc(-c3nc4cc(C)ccc4o3)c2C)cc(OC)c1OC	112	89	82	73	84
CC(C)(C)c1cccc(/C=N/O)c1O	.	83	102	104	107
Cn1nc(OC(=O)Nc2ccccc2)cc1C(F)(F)F	93	77	101	91	102
Cc1cc2cc(CN(Cc3ccc4c(c3)OCO4)C(=O)c3ccco3)c(=O)[nH]c2cc1C	30	42	96	33*	74
Cc1ccc(C(=O)NNc2cc(=O)n(C)c(=O)n2C)cc1C	99	97	.	.	.
c1coc(CNc2nc(N3CCCCC3)nc3ccccc23)c1	29	24	81	5.3*	56
COc1ccccc1NC(=O)CN1CCN(CC(=O)Nc2ccc(Cl)c(C(F)(F)F)c2)CC1	38	37	83	27*	66
CCCCc1cc(=O)oc2cc(C)cc(O)c12	17	5.1*	56	10*	48
O=C(O)c1ccccc1SC1CC(=O)N(c2ccccc2)C1=O (centres undefined)	104	97	.	.	.
COc1ccc(S(=O)(=O)N2c3cc(Cl)ccc3Oc3nc4ccccc4nc32)cc1	13	13	56	29*	48
COCc1cc(=O)[nH]c(Nc2nc3ccc(C)cc3o2)n1	5	7	5.2*	21*	39
CCc1nc(SCC(=O)NCc2ccco2)c2c3c(sc2n1)CCCC3	78	86	106	57	55
Cc1ccc(O)c(-c2cc(-c3cccc(F)c3)n[nH]2)c1	47	40	82	0.6*	28*
CCc1ccc2c(c1)C1(C(=O)N2)N2CCCC2C(C(=O)c2ccc3ccccc3c2)C12C(=O)Nc1ccccc12 (centres undefined)	1.1*	1.3*	.	.	.
Cc1csc(Sc2ccc([N+](=O)[O-])cc2C(=O)OCC(=O)NC2CCCC(C)C2C)n1 (centres undefined)	96	97	101	8.4*	97
N#C/C(=C(/O)COC(=O)c1ccc2c(c1)OCCO2)c1nc2ccccc2[nH]1	98	86	.	93	88
SMILES	HCT116 PTEN-null	bCat KO growth	Lung fibro prol	H69AR inhibit	HUVEC inhibit
CCc1cccc(CC)c1NC(=O)/C(C#N)=C/c1ccccc1C(F)(F)F	1.8*	1.5*	.	.	.
CCOC(=O)C(C)(C)N(Cc1ccc(Cl)cc1)S(=O)(=O)c1ccc(Cl)c([N+](=O)[O-])c1	1.6*	1.1*	.	.	.
Cn1c(=O)c2c(ncn2CC(=O)OCC(=O)Nc2ccc(Cl)cc2)n(C)c1=O	95	95	.	.	.
CC(C)(C)n1[nH]c2c3c(ccc2c1=O)C(=O)c1ccccc1C3=O	8	7	59	60	3.3*
Cc1sc2c(=O)n3c(nc2c1C(=O)NC1CCCCC1)CCCCC3	72	70	95	39*	89
Cc1nc2c(-c3ccc(F)cc3)c(C)nn2c(C)c1CCC(=O)N1CCOCC1	96	78	.	.	.
Cc1ccc2c(c1)C(c1ccc([N+](=O)[O-])cc1)=NNC(c1ccc(Br)cc1)=N2	2.5*	3.5*	.	.	.
Clc1ccc(-c2nc3cnccn3c2Nc2ccc3c(c2)OCO3)cc1	24	29	94	25*	91
CCOC(=O)C1CCCN(S(=O)(=O)c2ccc(Br)c(OC)c2)C1 (centres undefined)	89	93	89	85	99
COc1cc(-c2nnc(-c3ccc(N4CCOCC4)cc3)o2)cc(OC)c1OC	76	74	95	17*	84
COc1cc(C(=O)N2CCCc3ccccc32)cc(OC)c1OC	36	40	112	25*	89
COc1ccc(CCC(=O)Nc2nc3ccccc3[nH]2)cc1	102	90	.	.	.
O=C(Cc1cccs1)OCC(=O)c1ccco1	97	89	92	81	92
O=C(CSc1cccc2cccnc12)N1CCCC1	8	8	18*	0.0*	64
O=c1[nH]c2cc3c(cc2cc1C(c1nnnn1C1CCCCC1)N1CCSCC1)OCCO3 (centres undefined)	85	83	28*	2.0*	86
Cc1c(C#N)c(N=CN(C)C)c(C(=O)c2ccc(Br)cc2)n1-c1ccccc1	83	90	97	70	95
N#Cc1c(NC(=O)CSc2ncn(-c3ccccc3)n2)sc2c1CCCC2	108	98	94	88	88
CCOc1ccc(C2NC(=O)c3sc(=S)n(-c4ccccc4)c3N2)cc1 (centres undefined)	99	103	.	.	.
O=C(Nc1nnc(-c2cccs2)o1)c1cccc(Oc2ccccc2)c1	10	19	88	39*	61
Cc1cc(C)nc(-n2nc(C)cc2NC(=O)CNCc2ccccc2)n1	90	91	95	48	89
CC(C)CCn1c(-c2nonc2N)nc2ccccc21	50	53	81	11*	70
O=C(N=Nc1c(O)[nH]c2ccc(Br)cc12)c1cc(-c2cccc3ccccc23)n[nH]1	52	70	.	.	.
COc1ccc2c(c1)c(=O)oc1cc(OCC(=O)NC3CCCCC3)ccc12	80	95	105	19*	66
CCC(CC)C(=O)Nc1cccc(C(=O)Nc2nccs2)c1	94	95	100	76	103
COc1ccc(-c2ncncc2-c2csc(C)n2)c(O)c1OC	97	98	98	92	102
CCOC(=O)N1CCN(S(=O)(=O)c2ccc(C(=O)Nc3nnc(C4CC4)o3)cc2)CC1	84	92	.	.	.
